Each block holds one compound with its values, some of them ahead of it.
Key:
HCT-116 = test: Cytotoxicity against human HCT116 cells after 72 hrs; format: functional, cell-based; conditions: HCT-116, 72 h
[1] = Cytotoxicity against human HS-Sultan cells after 72 hrs; format: functional, cell-based
[2] = Inhibition of chymotrypsin-like activity of human 20S proteasome using succinyl-Leu-Leu-Val-Tyr-4-methylcoumaryl-7-amide as substrate after 60 mins by fluorescence assay
KB = test: Cytotoxicity against human KB cells after 72 hrs; format: functional, cell-based
[3] = Inhibition proteasome (unknown origin); parameters: species or system Homo sapiens
[4] = Half life in TEAA buffer at 7.5 mM by RP-HPLC analysis; format: physicochemical
Summary of the method: (§1)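 Water-soluble analogues incubated at 37 °C in 0.1 M TEAA buffer, pH 7.4, or in human AB serum. Compound remaining was followed over time by HPLC, and the half-life was derived. Buffer half-lives are given in hours and serum half-lives in minutes.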

[5] = Half life in human AB serum at 23 mM by RP-HPLC analysis; format: ADME, cell-free; summary of the method: as §1

IC50 [2]: 10 nM
SMILES: CC[C@H](C)[C@@H]1C(=O)O[C@H]1C(=O)N[C@H]1C[C@H]1C[C@@H](CCc1ccccc1)NC(=O)[C@H](C)NC(=O)c1ccc2ccccc2c1

IC50 [2]: 140 nM
SMILES: CC[C@H](C)[C@@H]1C(=O)O[C@H]1C(=O)N[C@H]1C[C@H]1[C@@H](C)[C@@H](CCc1ccccc1)NC(=O)c1ccc2ccccc2c1

IC50 [2]: 33 nM
SMILES: CC[C@H](C)[C@@H]1C(=O)O[C@H]1C(=O)N[C@H]1C[C@H]1C[C@@H](CCc1ccccc1)NC(=O)c1ccc2ccccc2c1

IC50 [2]: 750 nM
SMILES: CC[C@H](C)[C@@H]1C(=O)O[C@H]1C(=O)N[C@H]1C[C@H]1[C@H](C)[C@@H](CCc1ccccc1)NC(=O)c1ccc2ccccc2c1

More lines, now with the values behind:

SMILES: CC[C@H](C)[C@@H]1C(=O)O[C@H]1C(=O)N[C@H]1C[C@H]1[C@H](C)[C@@H](CCc1ccccc1)NC(=O)[C@H](C)NC(=O)OCc1ccccc1
IC50 (HCT-116): > 10000 nM
IC50 [1]: 1800 nM
IC50 [2]: 280 nM
IC50 (KB): > 10000 nM

SMILES: CC[C@H](C)[C@@H]1C(=O)O[C@H]1C(=O)N[C@H]1C[C@H]1C[C@H](NC(=O)[C@H](C)N)C(=O)O [BELACTOSIN A]
IC50 [2]: 1440 nM
IC50 [3]: 304 nM

SMILES: CC[C@H](C)[C@@H]1C(=O)O[C@H]1C(=O)N[C@H]1C[C@H]1[C@H](C)[C@@H](CCc1ccccc1)NC(=O)[C@H](C)N
half-life at 7500 µM [4]: 21 h
half-life at 23000 µM [5]: 4.7 min

SMILES: CC[C@H](C)[C@@H]1C(=O)O[C@H]1C(=O)N[C@H]1C[C@H]1[C@@H](C)[C@@H](CCc1ccccc1)NC(=O)[C@H](C)N
half-life at 7500 µM [4]: 14 h
half-life at 23000 µM [5]: 4.2 min

SMILES: CC[C@H](C)[C@@H]1C(=O)O[C@H]1C(=O)N[C@H]1C[C@H]1[C@H](C)[C@@H](CCc1ccccc1)NC(=O)[C@H](C)NC(=O)c1ccc2ccccc2c1
IC50 [2]: 630 nM

SMILES: CC[C@H](C)[C@@H]1C(=O)O[C@H]1C(=O)N[C@H]1C[C@H]1[C@@H](C)[C@@H](CCc1ccccc1)NC(=O)[C@H](C)NC(=O)c1ccc2ccccc2c1
IC50 [2]: 42 nM

SMILES: CC[C@H](C)[C@@H]1C(=O)O[C@H]1C(=O)N[C@H]1C[C@H]1C[C@@H](CCc1ccccc1)NC(=O)[C@H](C)N (mixture of isomers)
half-life at 7500 µM [4]: 10 h
half-life at 23000 µM [5]: 2.3 min

SMILES: CC[C@H](C)[C@@H]1C(=O)O[C@H]1C(=O)N[C@H]1C[C@H]1C[C@@H](CCc1ccccc1)NC(=O)[C@H](C)NC(=O)OCc1ccccc1
IC50 [1]: 870 nM
IC50 [2]: 5.7 nM
IC50 (KB): 2600 nM

SMILES: CC[C@H](C)[C@@H]1C(=O)O[C@H]1C(=O)N[C@H]1C[C@H]1[C@@H](C)[C@@H](CCc1ccccc1)NC(=O)[C@H](C)NC(=O)OCc1ccccc1
IC50 (HCT-116): 630 nM
IC50 [1]: 310 nM
IC50 [2]: 47 nM
IC50 (KB): 1700 nM

Reference: ChEMBL document CHEMBL2401636, “Investigation of the noncovalent binding mode of covalent proteasome inhibitors around the transition state by combined use of cyclopropylic strain-based conformational restriction and computational modeling” (J Med Chem, 2013)
